# ChEMBL document CHEMBL4732260, “Developing novel classes of protein kinase CK1δ inhibitors by fusing [1,2,4]triazole with different bicyclic heteroaromatic systems” (Eur J Med Chem, 2021)
# The source made the active and inactive calls. The calls are words filed in the database; no cut-off is given here.
# Key:
# [1] = target: T1, Casein kinase I isoform delta (Homo sapiens, UniProt P48730); test: Inhibition of recombinant human N-terminal GST-tagged CK1delta (1 to 294 residues) using casein as substrate measured after 60 mins in presence of ATP by Kinase-Glo reagent-based luminescence assay
# Target sequence in this assay (P48730 whole entry, the tested form may be a part, canonical isoform): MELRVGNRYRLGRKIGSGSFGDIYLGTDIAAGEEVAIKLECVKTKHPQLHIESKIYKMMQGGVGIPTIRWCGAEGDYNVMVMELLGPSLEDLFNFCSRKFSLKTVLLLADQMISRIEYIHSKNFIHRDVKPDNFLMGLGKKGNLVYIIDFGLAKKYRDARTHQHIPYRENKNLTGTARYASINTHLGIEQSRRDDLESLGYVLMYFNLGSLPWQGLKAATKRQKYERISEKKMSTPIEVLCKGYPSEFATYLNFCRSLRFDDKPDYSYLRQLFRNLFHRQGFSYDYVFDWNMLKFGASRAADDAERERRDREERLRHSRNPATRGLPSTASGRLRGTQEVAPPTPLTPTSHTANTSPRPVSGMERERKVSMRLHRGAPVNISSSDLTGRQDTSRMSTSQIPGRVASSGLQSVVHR
# [2] = target: T1, Casein kinase I isoform delta; test: Inhibition of recombinant human N-terminal GST-tagged CK1delta (1 to 294 residues) at 40 uM using casein as substrate measured after 60 mins in presence of ATP by Kinase-Glo reagent-based luminescence assay relative to control
# Target sequence in this assay (P48730 whole entry, looked up, the tested form may be a part, canonical isoform): as the sequence (P48730 whole entry, the tested form may be a part, canonical isoform) above
# [3] = target: T2, Casein kinase I isoform alpha-like (Homo sapiens) (UniProt Q8N752); test: Binding affinity to wild-type human full length CSNK1A1L (M1 to N337 residues) expressed in bacterial expression system at 10 uM by Kinomescan method relative to control
# T2 sequence (whole entry): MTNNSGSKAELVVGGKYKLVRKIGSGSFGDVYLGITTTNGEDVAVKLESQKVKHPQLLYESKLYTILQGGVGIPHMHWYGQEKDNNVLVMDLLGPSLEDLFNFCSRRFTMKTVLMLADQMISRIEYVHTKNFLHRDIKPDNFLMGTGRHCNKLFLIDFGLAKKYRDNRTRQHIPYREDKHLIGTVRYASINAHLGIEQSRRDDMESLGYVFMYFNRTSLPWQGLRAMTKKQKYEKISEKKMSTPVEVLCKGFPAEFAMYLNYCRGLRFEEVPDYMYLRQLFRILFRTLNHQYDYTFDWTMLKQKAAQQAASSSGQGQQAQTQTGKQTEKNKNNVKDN
# How it was run: (§1)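 KINOMEscan competition binding across the CK1 isoform panel, compound at 10 µM. Reported as % binding relative to a […].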
# [4] = target: T3, Casein kinase I isoform epsilon (Homo sapiens, UniProt P49674); test: Binding affinity to wild-type human full length CSNK1E (M1 to K416 residues) expressed in bacterial expression system at 10 uM by Kinomescan method relative to control; how it was run: as §1
# Target sequence in this assay (P49674 whole entry, looked up, the tested form may be a part, canonical isoform): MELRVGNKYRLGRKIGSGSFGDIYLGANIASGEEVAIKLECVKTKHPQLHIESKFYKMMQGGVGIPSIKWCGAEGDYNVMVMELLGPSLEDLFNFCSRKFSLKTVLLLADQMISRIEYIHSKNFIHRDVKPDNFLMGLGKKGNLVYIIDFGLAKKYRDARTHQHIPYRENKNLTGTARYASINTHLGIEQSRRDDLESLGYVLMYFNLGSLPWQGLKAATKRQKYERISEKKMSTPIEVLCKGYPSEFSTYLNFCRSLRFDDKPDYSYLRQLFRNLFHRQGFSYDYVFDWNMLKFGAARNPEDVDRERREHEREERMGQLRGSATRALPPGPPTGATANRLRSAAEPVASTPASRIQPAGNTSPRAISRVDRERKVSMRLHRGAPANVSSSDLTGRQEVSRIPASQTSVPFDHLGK
# [5] = target: T1, Casein kinase I isoform delta; test: Inhibition of recombinant human full-length N-terminal GST-tagged CK1delta using casein as substrate measured after 10 mins in presence of ATP by Kinase-Glo reagent-based luminescence assay
# How it was run: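 Full-length CK1δ at 26 nM with 0.1% casein and 4 µM ATP added, in 50 mM HEPES pH 7.5, 1 mM EDTA, 1 mM EGTA, 15 mM Mg acetate. Ten inhibitor concentrations from 100 to 0.026 µM. 10 min at 30 °C, Kinase-Glo stop, luminescence read after 10 min at 30 °C. IC50 given as mean ± standard error of three independent experiments.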
# Target sequence in this assay (P48730 whole entry, the tested form may be a part, canonical isoform): as the sequence (P48730 whole entry, the tested form may be a part, canonical isoform) above
# [6] = target: Casein kinase I isoform gamma-2 (Homo sapiens) (UniProt P78368); test: Binding affinity to wild-type human full length CSNK1G2 (M1 to K415 residues) expressed in bacterial expression system at 10 uM by Kinomescan method relative to control; how it was run: as §1
# Sequence of Casein kinase I isoform gamma-2 (Homo sapiens) (P78368 whole entry, looked up, the tested form may be a part, canonical isoform): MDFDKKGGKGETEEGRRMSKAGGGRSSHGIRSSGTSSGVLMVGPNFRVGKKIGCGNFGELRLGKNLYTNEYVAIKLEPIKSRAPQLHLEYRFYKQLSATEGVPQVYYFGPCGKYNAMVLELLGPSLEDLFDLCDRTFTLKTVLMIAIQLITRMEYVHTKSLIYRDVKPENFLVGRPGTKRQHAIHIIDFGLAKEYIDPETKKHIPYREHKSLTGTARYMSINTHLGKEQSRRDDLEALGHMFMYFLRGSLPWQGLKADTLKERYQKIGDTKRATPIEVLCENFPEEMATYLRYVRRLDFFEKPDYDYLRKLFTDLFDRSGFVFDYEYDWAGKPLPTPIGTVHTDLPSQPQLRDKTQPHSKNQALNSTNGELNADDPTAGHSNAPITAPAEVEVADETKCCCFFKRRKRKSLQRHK
# [7] = target: Casein kinase I isoform alpha (Homo sapiens) (UniProt P48729); test: Binding affinity to wild-type human partial length CSNK1A1 (M1 to L301 residues) expressed in mammalian expression system at 10 uM by Kinomescan method relative to control; how it was run: as §1
# Sequence of Casein kinase I isoform alpha (Homo sapiens) (P48729 2-337 limits assumed): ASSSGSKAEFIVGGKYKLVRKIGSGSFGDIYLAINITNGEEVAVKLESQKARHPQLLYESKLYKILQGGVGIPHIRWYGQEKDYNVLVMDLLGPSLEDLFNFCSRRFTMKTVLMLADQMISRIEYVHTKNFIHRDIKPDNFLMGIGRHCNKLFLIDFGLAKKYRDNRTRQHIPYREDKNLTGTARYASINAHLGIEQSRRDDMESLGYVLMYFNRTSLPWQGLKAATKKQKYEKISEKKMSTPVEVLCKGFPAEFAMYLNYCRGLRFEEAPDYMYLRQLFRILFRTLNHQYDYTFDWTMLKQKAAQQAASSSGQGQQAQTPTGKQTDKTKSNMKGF
# PBL [8] = test: Cytotoxicity against PHA-stimulated human PBL assessed as inhibition of cell growth after 72 hrs by resazurin based assay
# How it was run: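 PBL isolated from buffy coats by Lymphoprep density gradient, held overnight in RPMI-1640 with 10% FBS. Non-adherent cells at 5×10^5 cells/mL with 2.5 µg/mL PHA. 72 h compound exposure; viability by resazurin fluorescence at 590 nm over 4 h.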
# [9] = target: Casein kinase I isoform gamma-1 (Homo sapiens) (UniProt Q9HCP0); test: Binding affinity to wild-type human partial length CSNK1G1 (T15 to S353 residues) expressed in bacterial expression system at 10 uM by Kinomescan method relative to control; how it was run: as §1
# Sequence of Casein kinase I isoform gamma-1 (Homo sapiens) (Q9HCP0 whole entry, looked up, the tested form may be a part, canonical isoform): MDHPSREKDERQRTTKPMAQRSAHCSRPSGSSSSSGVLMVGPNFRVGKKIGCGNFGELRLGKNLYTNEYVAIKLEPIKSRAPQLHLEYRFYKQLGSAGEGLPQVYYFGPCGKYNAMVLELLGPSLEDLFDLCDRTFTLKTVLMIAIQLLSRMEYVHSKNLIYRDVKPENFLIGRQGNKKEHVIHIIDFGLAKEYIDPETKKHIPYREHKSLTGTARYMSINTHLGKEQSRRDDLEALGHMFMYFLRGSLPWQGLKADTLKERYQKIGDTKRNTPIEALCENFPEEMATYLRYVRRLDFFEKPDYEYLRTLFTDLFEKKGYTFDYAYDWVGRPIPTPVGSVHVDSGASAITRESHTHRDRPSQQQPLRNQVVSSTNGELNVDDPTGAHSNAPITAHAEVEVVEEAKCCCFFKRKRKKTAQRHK
# Fibroblast = test: Cytotoxicity against human fibroblast assessed as inhibition of cell growth after 72 hrs by resazurin based assay
# How it was run: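 Normal adult fibroblasts grown in DMEM with 10% FBS, seeded at 2×10^4 cells per well. Compounds added after 24 h at several concentrations; viability read 72 h later by resazurin fluorescence at 590 nm over 4 h.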
# [10] = target: T1, Casein kinase I isoform delta; test: Binding affinity to wild-type human full length CSNK1D (M1 to K409 residues) expressed in bacterial expression system at 10 uM by Kinomescan method relative to control; how it was run: as §1
# Target sequence in this assay (P48730 whole entry, looked up, the tested form may be a part, canonical isoform): as the sequence (P48730 whole entry, the tested form may be a part, canonical isoform) above
# PBL [11] = test: Cytotoxicity against human PBL cells assessed as inhibition of cell growth after 72 hrs by resazurin based assay
# How it was run: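 Gradient-isolated PBL held overnight in RPMI-1640 with 10% FBS. Non-adherent resting cells (no PHA) at 5×10^5 cells/mL, exposed to compounds for 72 h. Viability read as resazurin fluorescence at 590 nm over 4 h.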
# [12] = target: T1, Casein kinase I isoform delta; test: ATP competitive inhibition of recombinant human N-terminal GST-tagged CK1delta (1 to 294 residues) in presence of varying level of ATP by Kinase-Glo reagent-based luminescence assay
# How it was run: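 Truncated enzyme (16 ng) in 50 mM HEPES pH 7.5, 1 mM EDTA, 1 mM EGTA, 15 mM Mg acetate with 0.1% casein; ATP in the added mix at 4, 40 or 400 µM (Fig. 8-B gives 2, 20, 200 µM). 60 min at 30 °C, then Kinase-Glo, luminescence read after 10 min at 25 °C. Activity is compared across ATP levels.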
# Target sequence in this assay (P48730 whole entry, looked up, the tested form may be a part, canonical isoform): as the sequence (P48730 whole entry, the tested form may be a part, canonical isoform) above
# [13] = target: Casein kinase I isoform gamma-3 (Homo sapiens) (UniProt Q9Y6M4); test: Binding affinity to wild-type human full length CSNK1G3 (M1 to K447 residues) expressed in bacterial expression system at 10 uM by Kinomescan method relative to control; how it was run: as §1
# Sequence of Casein kinase I isoform gamma-3 (Homo sapiens) (Q9Y6M4 whole entry, looked up, the tested form may be a part, canonical isoform): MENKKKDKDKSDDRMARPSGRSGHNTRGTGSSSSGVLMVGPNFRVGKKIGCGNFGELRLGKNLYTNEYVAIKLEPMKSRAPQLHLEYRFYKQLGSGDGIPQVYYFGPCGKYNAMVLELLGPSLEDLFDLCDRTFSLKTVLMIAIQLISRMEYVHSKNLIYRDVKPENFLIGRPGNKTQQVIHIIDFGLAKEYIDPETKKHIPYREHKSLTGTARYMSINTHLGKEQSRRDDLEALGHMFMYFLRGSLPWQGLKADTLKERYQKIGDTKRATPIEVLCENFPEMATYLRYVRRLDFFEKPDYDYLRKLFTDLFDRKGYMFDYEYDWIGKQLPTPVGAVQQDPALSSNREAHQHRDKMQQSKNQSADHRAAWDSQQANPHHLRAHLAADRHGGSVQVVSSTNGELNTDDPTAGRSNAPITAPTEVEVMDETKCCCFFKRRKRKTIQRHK
# [14] = target: T1, Casein kinase I isoform delta; test: Inhibition of wild-type human CK1delta using PLSRTLpSVASLPGL as substrate incubated for 40 mins in presence of ATP by Kinase-Glo luminescence assay
# Target sequence in this assay (P48730 whole entry, the tested form may be a part, canonical isoform): as the sequence (P48730 whole entry, the tested form may be a part, canonical isoform) above
# [15] = target: T3, Casein kinase I isoform epsilon; test: Inhibition of wild-type human CK1epsilon using PLSRTLpSVASLPGL as substrate incubated for 70 mins in presence of ATP by Kinase-Glo luminescence assay
# Target sequence in this assay (P49674 whole entry, the tested form may be a part, canonical isoform): as the sequence (P49674 whole entry, looked up, the tested form may be a part, canonical isoform) above
# [16] = Inhibition of porcine brain CK1delta using RRKHAAIGpSAYSITA as substrate incubated for 30 mins in presence of [gamma-33P]ATP by scintillation counting method; assay type: tissue-based, Sus scrofa domesticus
IC50 [1] [µM],inhibition [2] [%],Compound,other results
0.67,89.3,Nc1nc(NC2CCCCC2)nc2nc(-c3cc(O)cc(O)c3)nn12,
0.99,86.1,CCNC(=O)c1cnc(N)n2nc(-c3cc(O)cc(O)c3)nc12,
,33.5,COc1cc(OC)cc(-c2nc3cc(N(C)C)nc(N)n3n2)c1,
,39.7,CCOC(=O)c1cnc(N)n2nc(-c3ccc(OCc4ccccc4)cc3)nc12,
5.32,84.2,CC(C)(C)OC(=O)NCCNC(=O)c1cnc(N)n2nc(-c3cc(O)cc(O)c3)nc12,
,19.4,COc1cc(OC)cc(-c2nc3cc(NCc4ccccc4)nc(N)n3n2)c1,
,18.8,CCOC(=O)c1cnc(N)n2nc(-c3cc(OC)cc(OC)c3)nc12,
0.32,90.4,CCNC(=O)c1cnc(N)n2nc(-c3cccc(O)c3)nc12,
,35.7,CCOC(=O)c1cnc(NCc2ccc(OC)c(OC)c2)n2nc(-c3ccccc3)nc12,
,11.3,CCOC(=O)c1cnc(NCc2ccc(OC)c(OC)c2)n2nc(-c3ccc(F)cc3)nc12,
0.3,75.2,Nc1nc(NCc2ccccc2)cc2nc(-c3cccc(O)c3)nn12,
,9,CCOC(=O)c1cnc(NCc2ccc(-c3ccccc3)cc2)n2nc(-c3cccc(O)c3)nc12,
,9.7,COc1cc(OC)cc(-c2nc3nc(NCc4ccc(Cl)cc4)nc(N)n3n2)c1,
0.74,80.2,Nc1nc(NCc2ccccc2)cc2nc(-c3cc(O)cc(O)c3)nn12,
,4.5,COc1cc(OC)cc(-c2nc3nc(NCc4ccccc4)nc(N)n3n2)c1,
,44.7,CCOC(=O)c1cnc(N)n2nc(-c3ccc(F)cc3)nc12,
26.7,75.8,Nc1ncc(C(=O)O)c2nc(-c3cccc(O)c3)nn12,
3.3,68.6,COc1cc(O)cc(-c2nc3nc(NC4CCCCC4)nc(N)n3n2)c1,
0.21,93.6,NCCNC(=O)c1cnc(N)n2nc(-c3cc(O)cc(O)c3)nc12,
,10.5,COc1cc(OC)cc(-c2nc3nc(NCc4ccc(F)cc4)nc(N)n3n2)c1,
20.2,59.7,CCOC(=O)c1cnc(N)n2nc(-c3ccncc3)nc12,
,7.1,CCOC(=O)c1cnc(NC)n2nc(-c3cccc(O)c3)nc12,
,16.8,CC(C)(C)OC(=O)NCCNC(=O)c1cnc(N)n2nc(-c3cccc(O)c3)nc12,
15.2,53.7,CCOC(=O)c1cnc(N)n2nc(-c3cccc(F)c3)nc12,
1.32,70.4,Nc1nc(NCc2ccccc2)nc2nc(-c3ccc(O)cc3)nn12,
0.48,97.8,CCOC(=O)c1cnc(N)n2nc(-c3cc(O)cc(O)c3)nc12,
15.2,66.6,CCOC(=O)c1cnc(N)n2nc(C)nc12,
0.47,87,Nc1nc(NCc2ccc(F)cc2)nc2nc(-c3cc(O)cc(O)c3)nn12,

# The remaining lines, values behind:
Compound,IC50 [1] [µM],inhibition [2] [%],other results
CCOC(=O)c1cnc(N)n2nc(-c3cccc(N)c3)nc12,16.6,66.8,
CCOC(=O)c1cnc(N)n2nc(-c3ccccc3)nc12,8.67,62.2,
Oc1cccc(-c2nc3nc(NCc4ccccc4)nc(NCc4ccccc4)n3n2)c1,,-8.5,
Nc1nc(NCc2ccccc2)nc2nc(-c3cc(O)cc(O)c3)nn12,0.18,85.3,Activity [3]: 14%; Activity [4]: 1.4%; IC50 [5]: 0.3 µM; Activity [6]: 20%; Activity [7]: 3.2%; IC50 (PBL [8]): > 10 µM; Activity [9]: 32%; IC50 (Fibroblast): > 10 µM; Activity [10]: 14%; IC50 (PBL [11]): > 10 µM; inhibition [12]: Active; Activity [13]: 14%
CCOC(=O)c1cnc(NCc2ccccc2)n2nc(-c3cccc(OC)c3)nc12,,10.9,
CCOC(=O)c1cnc(N)n2nc(-c3ccc(OC)cc3)nc12,,50.3,
CCOC(=O)c1cnc(N)n2nc(C3CCCC3)nc12,12.3,76.8,
CCOC(=O)c1cnc(N)n2nc(-c3cc4ccccc4[nH]3)nc12,,22.4,
COc1cc(OC)cc(-c2nc3nc(NCc4cccc(C)c4)nc(N)n3n2)c1,,13.9,
CCOC(=O)c1cnc(NCc2ccc(-c3ccccc3)cc2)n2nc(-c3cccc(OC)c3)nc12,,17.5,
Nc1nc(NCc2ccccc2)nc2nc(-c3cccc(O)c3)nn12,0.46,84.2,
Nc1nc(NCc2ccc(Cl)cc2)nc2nc(-c3cc(O)cc(O)c3)nn12,0.75,95.8,
Nc1nccc(-c2c(-c3ccc(F)cc3)ncn2C2CCN(Cc3ccon3)CC2)n1,,,IC50 [14]: 0.0039 µM; IC50 [15]: 0.017 µM
CCOC(=O)c1cnc(N)n2nc(-c3cccc(OC)c3)nc12,25,52,
CCOC(=O)c1cnc(N)n2nc(-c3ccc(O)c(O)c3)nc12,4.75,98,
CCOC(=O)c1cnc(N)n2nc(-c3cccc([N+](=O)[O-])c3)nc12,,21.6,
CCC(CO)Nc1nc(NCc2ccc(-c3ccccn3)cc2)c2ncn(C(C)C)c2n1 (configuration not stated),,,IC50 [16]: 0.4 µM
NCCNC(=O)c1cnc(N)n2nc(-c3cccc(O)c3)nc12,1.26,93,
CCOC(=O)c1cnc(NCc2ccccc2)n2nc(-c3cccc(O)c3)nc12,,1.2,
COc1cccc(-c2nc3nc(NCc4ccccc4)nc(N)n3n2)c1,,18.1,
CCOC(=O)c1cnc(N)n2nc(-c3cccc(O)c3)nc12,2.06,88.9,
Cc1cccc(CNc2nc(N)n3nc(-c4cc(O)cc(O)c4)nc3n2)c1,0.53,79.7,
CCOC(=O)c1cnc(N)n2nc(-c3ccc(O)cc3)nc12,,39.3,
Nc1nc(NCc2ccccc2)nc2nc(-c3ccc(O)c(O)c3)nn12,0.91,93.8,
